Measurements: ChEMBL document CHEMBL4732054, “Extension of furopyrimidine nucleosides with 5-alkynyl substituent: Synthesis, high fluorescence, and antiviral effect in the absence of free ribose hydroxyl groups” (Eur J Med Chem, 2021)

Tests used:
[1] = system: Human alphaherpesvirus 3; assay: Antiviral activity against thymidine kinase deficient Varicella zoster virus 07-1 infected in human HEL cells assessed as reduction in virus-induced cytopathogenic effect measured after 3 days coulter counter method; assay type: functional, organism-based; settings: Human alphaherpesvirus 3, 07-1, HEL, 72 h
[2] = system: Human alphaherpesvirus 3; assay: Antiviral activity against thymidine kinase positive Varicella zoster virus OKA infected in human HEL cells assessed as reduction in virus-induced cytopathogenic effect measured after 3 days coulter counter method; assay type: functional, organism-based; settings: Human alphaherpesvirus 3, OKA, 72 h
[3] = system: HEL; assay: Cytotoxicity against human HEL cells assessed as reduction in cell growth incubated for 3 days by coulter counter method; assay type: cell-based; settings: 72 h, time 3 day
Outline: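 HEL cells were seeded at 5 × 10^3 cells/well and allowed to grow for 24 h. Medium containing varying compound concentrations was then added, and cells were incubated 3 days at 37 °C. Cell number was counted with a Coulter counter.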

[4] = Cytotoxicity against human HEL cells assessed as concentration required to cause visible alteration in cell morphology incubated for 3 days by coulter counter method; assay type: cell-based; settings: time 3 day
Outline: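 MCC scored by microscopy in confluent HEL cell cultures as the lowest compound concentration that causes a visible change in cell morphology.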

[5] = Selectivity index, ratio of CC50 for human HEL cells to EC50 for thymidine kinase positive Varicella zoster virus OKA infected in human HEL cells; assay type: toxicity, cell-based; settings: read-out: Ratio CC50/EC50
Outline: (§1)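 VZV plaque reduction in confluent HEL cells: 20 PFU input, 1–2 h adsorption, then unbound virus removed and cells given varying compound concentrations in duplicate. EC50 is the concentration halving plaque number. […] SI = CC50/EC50.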

[6] = Selectivity ratio of EC50 for thymidine kinase deficient Varicella zoster virus 07-1 infected in human HEL cells to EC50 for thymidine kinase positive Varicella zoster virus OKA infected in human HEL cells; assay type: functional
[7] = Selectivity index, ratio of CC50 for human HEL cells to EC50 for thymidine kinase deficient Varicella zoster virus 07-1 infected in human HEL cells; assay type: toxicity, cell-based; settings: read-out: Ratio CC50/EC50; outline: as §1

| Structure (SMILES) | EC50 [1] [µM] | EC50 [2] [µM] | CC50 [3] [µM] | MCC at 72 h [4] [µM] | selectivity ratio [5] | Ratio EC50 [6] | selectivity ratio [7] |
| --- | --- | --- | --- | --- | --- | --- | --- |
| CCCCCc1ccc(-c2oc3nc(=O)n([C@H]4C[C@H](OC(C)=O)[C@@H](COC(C)=O)O4)cc3c2C#CCO)cc1 | 13 | 7.56 | 3.8 | 100 | ≤ 1 |  |  |
| O=c1[nH]c(=O)n([C@H]2C[C@H](O)[C@@H](CO)O2)cc1/C=C/Br [BRIVUDINE] | 12 |  | > 300 | > 300 |  |  |  |
| COCC#Cc1c(-c2ccc(C)cc2)oc2nc(=O)n([C@H]3C[C@H](OC(C)=O)[C@@H](COC(C)=O)O3)cc12 | 44.7 | 20 |  | > 100 |  |  |  |
| CC(=O)OC[C@H]1O[C@@H](n2cc3c(C#CCCO)c(-c4ccc(C)cc4)oc3nc2=O)C[C@@H]1OC(C)=O | > 100 | 76.5 |  | > 100 |  |  |  |
| CCCCCc1ccc(-c2oc3nc(=O)n([C@H]4C[C@H](OC(C)=O)[C@@H](COC(C)=O)O4)cc3c2C#CCCO)cc1 | 13 | 4.02 | 2.66 | 100 | ≤ 1 |  |  |
| CC(=O)OC[C@H]1O[C@@H](n2cc3c(C#Cc4ccc(C)cc4)c(-c4ccc(C)cc4)oc3nc2=O)C[C@@H]1OC(C)=O | 10.9 | 6.84 | 8.77 | 60 | ≤ 1 |  |  |
| CC(=O)OCC#Cc1c(-c2ccc(C)cc2)oc2nc(=O)n([C@H]3C[C@H](OC(C)=O)[C@@H](COC(C)=O)O3)cc12 | 100 | > 100 |  | > 100 |  |  |  |
| CC(=O)OC[C@H]1O[C@@H](n2cc3c(C#CC4(O)c5ccccc5-c5ccccc54)c(-c4ccc(C)cc4)oc3nc2=O)C[C@@H]1OC(C)=O | 7.61 | 1.3 | 2.36 | 100 | ≤ 1 |  |  |
| CC(=O)OC[C@H]1O[C@@H](n2cc3c(C#CCCN4C(=O)c5ccccc5C4=O)c(-c4ccc(C)cc4)oc3nc2=O)C[C@@H]1OC(C)=O | 38.1 | 31 |  | 100 |  |  |  |
| CC(=O)OC[C@H]1O[C@@H](n2cc3c(C#CCO)c(-c4ccc(C)cc4)oc3nc2=O)C[C@@H]1OC(C)=O | > 100 | 66.9 |  | > 100 |  |  |  |
| CCCCCc1ccc(C#Cc2c(-c3ccc(C)cc3)oc3nc(=O)n([C@H]4C[C@H](OC(C)=O)[C@@H](COC(C)=O)O4)cc23)cc1 | > 4 | > 4 |  | 20 |  |  |  |
| Nc1nc2c(ncn2COCCO)c(=O)[nH]1 [ACYCLOVIR] |  |  | > 300 | > 440 |  |  |  |
| CCCCCc1ccc(C#Cc2c(-c3ccc(CCCCC)cc3)oc3nc(=O)n([C@H]4C[C@H](OC(C)=O)[C@@H](COC(C)=O)O4)cc23)cc1 | 8.94 | 1.5 | > 100 | 100 | 67 | 6 | 11 |
| CC(=O)OC[C@H]1O[C@@H](n2cc3c(C#CCCCCn4c5ccccc5c5ccccc54)c(-c4ccc(C)cc4)oc3nc2=O)C[C@@H]1OC(C)=O | 13.2 | 7.23 | 6.22 | 100 | ≤ 1 |  |  |
| CCCCCc1ccc(-c2oc3nc(=O)n([C@H]4C[C@H](OC(C)=O)[C@@H](COC(C)=O)O4)cc3c2C#Cc2ccc(C)cc2)cc1 | > 20 | 7.61 |  | 100 |  |  |  |
